Measured values taken from ChEMBL document CHEMBL3877264, “Quinolidene-rhodanine conjugates: Facile synthesis and biological evaluation” (Eur J Med Chem, 2017).
≈ marks a conversion by molar mass, not a printed value.

Tests used:
[1] = Cytotoxicity against human A549 cells measured after 48 hrs by MTT assay; format: toxicity, cell-based
[2] = Cytotoxicity against […]-differentiated human THP1 cells measured after 48 hrs by MTT assay; format: toxicity, cell-based, THP-1
How it was run: (§1)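 MTT assay with 48 h compound exposure. THP-1 macrophages made by 24 h PMA treatment. Each concentration tested in triplicate in one experiment. % cytotoxicity = (control−test)/(control−blank)×100, with control = cells + DMSO and blank = medium without cells. IC50 from % survival versus concentration plots.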

[3] = Cytotoxicity against human HeLa cells measured after 48 hrs by MTT assay; format: toxicity, cell-based
[4] = Cytotoxicity against primary HUVEC measured after 48 hrs by MTT assay; format: toxicity, cell-based; settings: human
[5] = Cytotoxicity against human THP1 cells measured after 48 hrs by MTT assay; format: toxicity, cell-based, THP-1; how it was run: as §1
[6] = Cytotoxicity against human PANC1 cells measured after 48 hrs by MTT assay; format: toxicity, cell-based, PANC-1
Pseudomonas fluorescens [7] = test: Growth inhibition of Pseudomonas fluorescens NCIM 2036 at 3 ug/ml measured after 8 hrs relative to control; format: functional; settings: NCIM 2036, 8 h, read-out: GI
How it was run: (§2)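 Bacteria grown in LB at 37 °C and 180 rpm to OD 1. Compounds added to wells, then 0.1% inoculum of 1 OD culture (620 nm). Growth read as OD at 620 nm after 8 h for gram-negative and after 12 h for gram-positive strains.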

Candida albicans = test: Antifungal activity against Candida albicans NCIM 3471 by standard agar method; format: functional
How it was run: (§3)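 MICs determined by standard agar method; DMSO as solvent control.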

Bacillus subtilis [8] = test: Antibacterial activity against Bacillus subtilis NCIM 2079 measured after 12 hrs; format: functional; settings: NCIM 2079, 12 h; how it was run: as §2
Escherichia coli [9] = test: Antibacterial activity against Escherichia coli NCIM 2688 measured after 8 hrs; format: functional; settings: NCIM 2688, 8 h; how it was run: as §2
Staphylococcus aureus [10] = test: Antibacterial activity against of Staphylococcus aureus NCIM 2010 measured after 12 hrs; format: functional; settings: NCIM 2010, 12 h; how it was run: as §2
Escherichia coli [11] = test: Growth inhibition of Escherichia coli NCIM 2688 at 30 ug/ml measured after 8 hrs relative to control; format: functional; settings: NCIM 2688, 8 h, read-out: GI; how it was run: as §2
[12] = tested on: Mycobacterium tuberculosis; test: Growth inhibition of Mycobacterium bovis BCG ATCC 35743 at dormant stage at 30 ug/ml measured after 12 days by nitrate reductase dye based two fold dilution method relative to control; format: functional; settings: BCG str. ATCC 35743, 288 h, read-out: GI
How it was run: (§4)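 M. bovis BCG was grown in Dubos medium and assayed in Mycobacterium pheli minimal medium (pH 6.6), with compounds from DMSO stocks. Incubation lasted 8 days for active and 12 days for dormant cultures. Viability was read by nitrate reductase at 540 nm against cell-free blanks, with vehicle set as 100% growth. Primary screen was at 30, 10 and 3 µg/ml, in triplicate, mean ± SD. MIC was taken from dose-response curves.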

Bacillus subtilis [13] = test: Growth inhibition of Bacillus subtilis NCIM 2079 at 3 ug/ml measured after 12 hrs relative to control; format: functional; settings: NCIM 2079, 12 h, read-out: GI; how it was run: as §2
[14] = tested on: Mycobacterium tuberculosis; test: Growth inhibition of Mycobacterium bovis BCG ATCC 35743 at active stage measured after 8 days by nitrate reductase dye based two fold dilution method; format: functional; settings: BCG str. ATCC 35743, 192 h; how it was run: as §4
Bacillus subtilis [15] = test: Growth inhibition of Bacillus subtilis NCIM 2079 at 30 ug/ml measured after 12 hrs relative to control; format: functional; settings: NCIM 2079, 12 h, read-out: GI; how it was run: as §2
Pseudomonas fluorescens [16] = test: Growth inhibition of Pseudomonas fluorescens NCIM 2036 at 30 ug/ml measured after 8 hrs relative to control; format: functional; settings: NCIM 2036, 8 h, read-out: GI; how it was run: as §2
Staphylococcus aureus [17] = test: Growth inhibition of Staphylococcus aureus NCIM 2010 at 10 ug/ml measured after 12 hrs relative to control; format: functional; settings: NCIM 2010, 12 h, read-out: GI; how it was run: as §2
[18] = tested on: Mycobacterium tuberculosis; test: Growth inhibition of Mycobacterium bovis BCG ATCC 35743 at dormant stage at 3 ug/ml measured after 12 days by nitrate reductase dye based two fold dilution method relative to control; format: functional; settings: BCG str. ATCC 35743, 288 h, read-out: GI; how it was run: as §4
Aspergillus niger = test: Antifungal activity against Aspergillus niger NCIM 1196 by standard agar method; format: functional; how it was run: as §3
[19] = Antifungal activity against Cryptococcus neoformans NCIM 576 by standard agar method; format: functional; how it was run: as §3
Aspergillus flavus = test: Antifungal activity against Aspergillus flavus NCIM 539 by standard agar method; format: functional; how it was run: as §3
Bacillus subtilis [20] = test: Growth inhibition of Bacillus subtilis NCIM 2079 at 10 ug/ml measured after 12 hrs relative to control; format: functional; settings: NCIM 2079, 12 h, read-out: GI; how it was run: as §2
Escherichia coli [21] = test: Growth inhibition of Escherichia coli NCIM 2688 at 10 ug/ml measured after 8 hrs relative to control; format: functional; settings: NCIM 2688, 8 h, read-out: GI; how it was run: as §2
Escherichia coli [22] = test: Growth inhibition of Escherichia coli NCIM 2688 at 3 ug/ml measured after 8 hrs relative to control; format: functional; settings: NCIM 2688, 8 h, read-out: GI; how it was run: as §2
[23] = tested on: Mycobacterium tuberculosis; test: Growth inhibition of Mycobacterium bovis BCG ATCC 35743 at dormant stage at 10 ug/ml measured after 12 days by nitrate reductase dye based two fold dilution method relative to control; format: functional; settings: BCG str. ATCC 35743, 288 h, read-out: GI; how it was run: as §4
[24] = Antifungal activity against Fusarium oxysporum NCIM 1332 by standard agar method; format: functional; how it was run: as §3
Staphylococcus aureus [25] = test: Growth inhibition of Staphylococcus aureus NCIM 2010 at 30 ug/ml measured after 12 hrs relative to control; format: functional; settings: NCIM 2010, 12 h, read-out: GI; how it was run: as §2
[26] = tested on: Mycobacterium tuberculosis; test: Growth inhibition of Mycobacterium tuberculosis H37Ra ATCC 25177 at dormant stage measured after 12 days by XTT dye based two fold dilution method; format: functional; settings: H37Ra ATCC 25177, 288 h
How it was run: (§5)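 MTB H37Ra was grown in Dubos medium, then exposed in Mycobacterium pheli minimal medium (pH 6.6) to compounds dissolved in DMSO. The assay ended on day 8 (active) or day 12 (dormant). Viable cells were measured by XTT reduction menadione assay at 470 nm, blank-corrected, relative to vehicle control. Triplicates were expressed as mean ± SD. MIC came from dose-response curves.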

[27] = tested on: Mycobacterium tuberculosis; test: Growth inhibition of Mycobacterium tuberculosis H37Ra ATCC 25177 at active stage measured after 8 days by XTT dye based two fold dilution method; format: functional; settings: H37Ra ATCC 25177, 192 h; how it was run: as §5
Pseudomonas fluorescens [28] = test: Antibacterial activity against Pseudomonas fluorescens NCIM 2036 measured after 8 hrs; format: functional; settings: NCIM 2036, 8 h; how it was run: as §2
Pseudomonas fluorescens [29] = test: Growth inhibition of Pseudomonas fluorescens NCIM 2036 at 10 ug/ml measured after 8 hrs relative to control; format: functional; settings: NCIM 2036, 8 h, read-out: GI; how it was run: as §2
Staphylococcus aureus [30] = test: Growth inhibition of Staphylococcus aureus NCIM 2010 at 3 ug/ml measured after 12 hrs relative to control; format: functional; settings: NCIM 2010, 12 h, read-out: GI; how it was run: as §2
[31] = tested on: Mycobacterium tuberculosis; test: Growth inhibition of Mycobacterium bovis BCG ATCC 35743 at dormant stage measured after 12 days by nitrate reductase dye based two fold dilution method; format: functional; settings: BCG str. ATCC 35743, 288 h; how it was run: as §4

Row | SMILES | inhibition of growth at 3 µg/mL (Pseudomonas fluorescens [7]) [%] | MIC (Candida albicans) [µg/mL] | MIC (Bacillus subtilis [8]) [µg/mL] | MIC (Escherichia coli [9]) [µg/mL] | MIC (Staphylococcus aureus [10]) [µg/mL] | inhibition of growth at 30 µg/mL (Escherichia coli [11]) [%] | inhibition of growth at 30 µg/mL [12] [%] | inhibition of growth at 3 µg/mL (Bacillus subtilis [13]) [%] | IC50 [14] [µg/mL] | IC90 [14] [µg/mL] | inhibition of growth at 30 µg/mL (Bacillus subtilis [15]) [%] | inhibition of growth at 30 µg/mL (Pseudomonas fluorescens [16]) [%] | inhibition of growth at 10 µg/mL (Staphylococcus aureus [17]) [%] | inhibition of growth at 3 µg/mL [18] [%] | MIC (Aspergillus niger) [µg/mL] | MIC [19] [µg/mL] | MIC (Aspergillus flavus) [µg/mL] | inhibition of growth at 10 µg/mL (Bacillus subtilis [20]) [%] | inhibition of growth at 10 µg/mL (Escherichia coli [21]) [%] | inhibition of growth at 3 µg/mL (Escherichia coli [22]) [%] | other results
1 | CC(=O)O[C@H]1C(=O)[C@@]2(C)[C@H]([C@H](OC(=O)c3ccccc3)[C@]3(O)C[C@H](OC(=O)[C@H](O)[C@@H](NC(=O)c4ccccc4)c4ccccc4)C(C)=C1C3(C)C)[C@]1(OC(C)=O)CO[C@@H]1C[C@@H]2O [PACLITAXEL] |  |  |  |  |  |  |  |  |  |  |  |  |  |  |  |  |  |  |  |  | GI50 at 48 h [1]: 0.04 µg/mL (≈ 0.0468 µM); GI50 at 48 h [2]: > 100 µg/mL; GI50 at 48 h [3]: 0.08 µg/mL (≈ 0.0937 µM); GI50 at 48 h [4]: > 10 µg/mL; GI50 at 48 h [5]: 5.7 µg/mL (≈ 6.68 µM); GI50 at 48 h [6]: 5.8 µg/mL (≈ 6.79 µM)
2 | COc1ccc2cc(/C=C3\SC(=S)N(CC(=O)O)C3=O)c(Cl)nc2c1 | 4.92 | 50 (≈ 127 µM) | > 30 | > 30 | > 30 | -17.9 | 0.66 | 2.79 | > 30 | > 30 | 6.8 | 10.3 | -11.3 | -1.36 | 150 (≈ 380 µM) | 100 (≈ 253 µM) | 125 (≈ 317 µM) | -0.0845 | 7.54 | 2.49 | inhibition of growth at 10 µg/mL [23]: 33%; MIC [24]: 75 µg/mL (≈ 190 µM); inhibition of growth at 30 µg/mL (Staphylococcus aureus [25]): -17.7%; IC50 [26]: > 30 µg/mL; IC90 [26]: > 30 µg/mL; IC50 [27]: > 30 µg/mL; IC90 [27]: > 30 µg/mL; MIC (Pseudomonas fluorescens [28]): > 30 µg/mL; inhibition of growth at 10 µg/mL (Pseudomonas fluorescens [29]): -54.3%; inhibition of growth at 3 µg/mL (Staphylococcus aureus [30]): -13.7%; IC50 [31]: > 30 µg/mL; IC90 [31]: > 30 µg/mL
3 | Cc1ccc2nc(Cl)c(/C=C3\SC(=S)N(CC(=O)O)C3=O)cc2c1 | -67.2 | 125 (≈ 330 µM) | > 30 | > 30 | > 30 | -6.72 | -0.24 | -24.1 | > 30 | > 30 | 1.48 | 13.2 | -6.18 | 14.9 | 175 (≈ 462 µM) | 125 (≈ 330 µM) | 150 (≈ 396 µM) | -6.38 | 0.409 | -1.08 | inhibition of growth at 10 µg/mL [23]: 13.5%; MIC [24]: 150 µg/mL (≈ 396 µM); inhibition of growth at 30 µg/mL (Staphylococcus aureus [25]): -5.17%; IC50 [26]: > 30 µg/mL; IC90 [26]: > 30 µg/mL; IC50 [27]: > 30 µg/mL; IC90 [27]: > 30 µg/mL; MIC (Pseudomonas fluorescens [28]): > 30 µg/mL; inhibition of growth at 10 µg/mL (Pseudomonas fluorescens [29]): -7.54%; inhibition of growth at 3 µg/mL (Staphylococcus aureus [30]): 0.77%; IC50 [31]: > 30 µg/mL; IC90 [31]: > 30 µg/mL
